Data taken from ChEMBL document CHEMBL3091364, “Benzyloxybenzylammonium chlorides: Simple amine salts that display anticonvulsant activity” (Bioorg Med Chem, 2013).
Activity calls are given as the source filed them. The calls are words filed in the database; no cut-off is given here.

How the values were obtained:
Mus musculus [1] = test: Anticonvulsant activity in ip dosed albino CF-1 mouse assessed as protection against maximal electroshock-induced seizures measured at 0.25 to 0.5 hrs; type: functional; conditions: albino CF-1, ip
Outline: (§1)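 Screened under the NINDS ASP in male albino Carworth Farms No. 1 mice (ip) or male albino Sprague-Dawley rats (ip or po), using MES, 6 Hz (32 mA) and subcutaneous pentylenetetrazol seizure tests. Initial qualitative tests used preset doses (e.g., 30, 50, 100 mg/kg). ED50 values with 95% confidence intervals came from dose–response data collected at the time of peak effect.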

Rattus norvegicus [2] = test: Anticonvulsant activity in ip dosed albino Sprague-Dawley rat assessed as protection against maximal electroshock-induced seizures measured at 0.5 hrs; type: functional; outline: as §1
Rattus norvegicus [3] = organism: Rattus norvegicus; test: Induction of Na+ channel slow inactivation in rat embryonic cortical neurons at 10 uM by whole-cell voltage clamp assay
Rattus norvegicus [4] = organism: Rattus norvegicus; test: Inhibition of Na+ channel in rat embryonic cortical neurons assessed as hyperpolarizing shift of current at 10 uM by whole-cell voltage clamp assay
Rattus norvegicus [5] = test: Anticonvulsant activity in po dosed albino Sprague-Dawley rat assessed as protection against maximal electroshock-induced seizures measured at 1 hr; type: functional; outline: as §1
Mus musculus [6] = test: Anticonvulsant activity in corneally kindled mouse assessed as protection against seizure at 78 mg/kg, ip; type: functional, organism-based; design: dose 78 mg/kg
Outline: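 Corneally kindled mouse seizure model with ip dosing. Protection was scored in 4 animals, and the average seizure score was recorded.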

Mus musculus [7] = test: Anticonvulsant activity in ip dosed albino CF-1 mouse assessed as protection against subcutaneous metrazol-induced seizure measured at 0.5 hrs; type: functional; conditions: albino CF-1, 0.5 h; outline: as §1
Rattus norvegicus [8] = test: Anticonvulsant activity in ip dosed albino Sprague-Dawley rat assessed as protection against maximal electroshock-induced seizures measured at 0.25 to 0.5 hrs; type: functional; outline: as §1

For Cl.NCc1ccc(OCc2cccc(F)c2)cc1, the ED50 (Mus musculus [1]) was < 100 mg/kg.

Cl.NCc1ccc(OCc2ccccc2OC(F)(F)F)cc1 was tested, and the ED50 (Rattus norvegicus [2]) was 18 mg/kg, the Activity (Rattus norvegicus [3]) was “Active” and the Activity (Rattus norvegicus [4]) was 15.3 mV. The ED50 (Rattus norvegicus [5]) was 30 mg/kg.

For Cl.NCc1ccc(OCc2cccc(Cl)c2)cc1, the Activity (Mus musculus [6]) was “Active”.

Cl.NCc1ccc(OCc2cccc(OC(F)(F)F)c2)cc1 was tested, and the ED50 (Mus musculus [7]) was > 170 mg/kg and the ED50 (Rattus norvegicus [8]) was < 30 mg/kg.
